Measurements reported in ChEMBL document CHEMBL1817650, “Fragment-based drug design and drug repositioning using multiple ligand simultaneous docking (MLSD): identifying celecoxib and template compounds as novel inhibitors of signal transducer and activator of transcription 3 (STAT3)” (J Med Chem, 2011).
The source made the active and inactive calls. The rule behind the calls is not given here.

What was measured:
HCT-116 [1] = assay: Anticancer activity against human HCT116 cells after 72 hrs by MTT assay; assay type: functional, cell-based; settings: HCT-116, 72 h
Outline: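 HCT-116 cells, 3,000 per well, given escalating concentrations (5–160 μM or 1–75 μM depending on compound) in triplicate with 10% FBS. Incubation was 72 h at 37°C, then MTT viability read-out at 595 nm absorbance. IC50 was derived by curve fitting.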

HCT-116 [2] = assay: Inhibition of STAT3 protein expression in COX2-negative human HCT116 cells at 10 to 50 uM after 24 hrs by Western blot analysis
[3] = molecular target: Signal transducer and activator of transcription 3 (Homo sapiens) (UniProt P40763); assay: Inhibition of IL-6-induced STAT3 phosphorylation in human PANC1 cells at 25 to 50 µM pretreated 2 hrs prior to IL-6 challenge measured after 30 mins; assay type: cell-based; settings: PANC-1
Signal transducer and activator of transcription 3 (Homo sapiens), sequence (P40763 whole entry, the tested form may be a part): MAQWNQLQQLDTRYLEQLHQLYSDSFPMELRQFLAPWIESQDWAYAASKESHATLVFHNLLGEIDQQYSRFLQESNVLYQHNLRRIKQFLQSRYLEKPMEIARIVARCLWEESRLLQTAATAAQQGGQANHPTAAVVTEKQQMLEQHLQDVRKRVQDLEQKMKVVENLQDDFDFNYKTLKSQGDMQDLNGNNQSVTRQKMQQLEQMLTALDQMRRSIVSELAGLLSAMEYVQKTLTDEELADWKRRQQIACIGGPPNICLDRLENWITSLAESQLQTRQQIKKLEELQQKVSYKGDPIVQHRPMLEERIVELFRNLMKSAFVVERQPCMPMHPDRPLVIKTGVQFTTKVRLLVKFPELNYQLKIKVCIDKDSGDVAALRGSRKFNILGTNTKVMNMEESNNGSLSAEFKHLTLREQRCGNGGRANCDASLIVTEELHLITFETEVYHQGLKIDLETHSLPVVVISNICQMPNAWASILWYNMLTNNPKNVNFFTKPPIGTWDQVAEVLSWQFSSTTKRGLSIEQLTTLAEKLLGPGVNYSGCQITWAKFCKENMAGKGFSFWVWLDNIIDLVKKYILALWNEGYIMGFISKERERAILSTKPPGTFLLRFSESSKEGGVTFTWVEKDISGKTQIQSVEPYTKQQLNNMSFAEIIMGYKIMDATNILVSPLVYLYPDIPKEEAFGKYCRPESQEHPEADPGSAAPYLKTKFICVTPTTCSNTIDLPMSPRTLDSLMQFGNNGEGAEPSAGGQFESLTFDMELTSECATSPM
Outline: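 PANC-1 cells were serum-starved for 24 h, then pretreated with 25 or 50 μM compound for 2 h. They were then stimulated with IL-6 at 50 ng/ml for 30 min, and STAT3 phosphorylation was assessed.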

[4] = molecular target: Signal transducer and activator of transcription 3 (Homo sapiens) (UniProt P40763); assay: Inhibition of STAT3 SH2 domain phosphorylation at Tyr705 in COX2-negative human HCT116 cells after 24 hrs by Western blot analysis; settings: HCT-116
[5] = molecular target: Signal transducer and activator of transcription 1 (Homo sapiens) (UniProt P42224); assay: Inhibition of interferon gamma induced STAT1 phosphorylation in human PANC1 cells at […] pretreated 2 hrs prior to interferon-gamma challenge measured after 30; settings: PANC-1
Signal transducer and activator of transcription 1 (Homo sapiens), sequence (P42224 whole entry, looked up): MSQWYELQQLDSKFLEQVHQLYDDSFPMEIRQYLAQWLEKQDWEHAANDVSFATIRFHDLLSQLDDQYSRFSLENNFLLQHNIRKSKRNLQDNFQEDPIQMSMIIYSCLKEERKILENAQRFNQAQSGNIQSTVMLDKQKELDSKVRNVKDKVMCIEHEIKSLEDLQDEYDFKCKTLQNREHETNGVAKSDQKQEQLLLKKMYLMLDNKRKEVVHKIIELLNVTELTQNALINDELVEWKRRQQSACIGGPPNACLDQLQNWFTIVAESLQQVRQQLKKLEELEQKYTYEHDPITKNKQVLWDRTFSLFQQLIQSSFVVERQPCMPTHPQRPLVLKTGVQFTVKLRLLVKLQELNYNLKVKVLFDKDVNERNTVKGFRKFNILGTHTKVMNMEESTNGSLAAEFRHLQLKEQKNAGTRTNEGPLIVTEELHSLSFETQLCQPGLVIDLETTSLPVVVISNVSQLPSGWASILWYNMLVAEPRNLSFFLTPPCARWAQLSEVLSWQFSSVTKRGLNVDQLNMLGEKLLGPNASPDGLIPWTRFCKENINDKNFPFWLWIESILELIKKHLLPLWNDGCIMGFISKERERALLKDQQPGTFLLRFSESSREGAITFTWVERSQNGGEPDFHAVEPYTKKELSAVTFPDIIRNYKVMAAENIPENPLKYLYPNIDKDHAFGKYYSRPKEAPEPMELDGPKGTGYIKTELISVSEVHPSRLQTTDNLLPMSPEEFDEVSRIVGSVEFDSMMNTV

SMILES | IC50 (HCT-116 [1]) [µM] | inhibition (HCT-116 [2]) | inhibition [3] | inhibition [4] | inhibition [5]
Cc1ccc(-c2cc(C(F)(F)F)nn2-c2ccc(S(N)(=O)=O)cc2)cc1 [CELECOXIB] | 43.3 | inactive | Active | Dose-dependent effect | inactive
NS(=O)(=O)c1ccc(-n2nc(C(=O)NN3CCCCC3)cc2-c2ccc(-c3ccccc3)cc2)cc1 | 10.1 | inactive | – | Dose-dependent effect | –
Cc1ccc(Cc2cc(-c3ccc(Br)cc3)n(-c3ccc(S(N)(=O)=O)cc3)n2)cc1 | 9.7 | inactive | – | Dose-dependent effect | –
